Published values collected from several papers.
Protocols differ between the studies behind these lines.
Target: Calcium/calmodulin-dependent protein kinase type II subunit delta (CAMK2D, Homo sapiens, UniProt Q13557)

Compound | read-out | action | technique | tested at | endpoint | value
O=C1NC(=O)c2cc(Nc3ccc(F)cc3)c(Nc3ccc(F)cc3)cc21 | cell-free assay | – | – | 0.5 µM | remaining signal | 97.9%
CN1CC(Oc2cnc(C#N)cc2-c2ccn3nc(NC(=O)C4CC4)cc3c2)C1 | enzyme activity | inhibitor | – | 1 µM | inhibition | -3%
Cc1ccc(C(=O)NCc2ccsc2)cc1C#Cc1cn(C(C)C)c2ncnc(N)c12 | enzyme activity | inhibitor | – | 1 µM | activity vs control | 102%
CC(C)(O)[C@H]1CC[C@H](Nc2ccc3ncc(-c4cccc(C(F)(F)F)c4)n3n2)CC1 | enzyme activity | inhibitor | – | 1 µM | remaining activity | 81.8%
CC(C)(C)c1nc2c(s1)c1nc(N)ncc1c1ccc(NS(=O)(=O)c3c(F)cccc3F)c(F)c12 | enzyme activity | inhibitor | radiometric | 1 µM | remaining activity | 96%
CCCCNc1ncc2c(-c3ccc(F)cc3)nn(C[C@H]3CC[C@H](N)CC3)c2n1 | target engagement in cells | inhibitor | chemoproteomics | 20 mM | inhibition | 44.3%
O=C(NS(=O)(=O)c1ccc(NCC2CCOCC2)c([N+](=O)[O-])c1)c1ccc(N2CCN(Cc3ccc(C(F)(F)F)cc3-c3ccc(Cl)cc3)CC2)cc1Oc1cnc2[nH]ccc2c1 | cell-free assay | – | competition with immobilised ligand | 1 µM | remaining binding | 100%
CCCOc1ccc(OC)c(F)c1C(=O)c1ccc(C(=O)N[C@@H]2CNC[C@H]2NC(=O)c2ccc3[nH]ncc3c2)cc1 | enzyme activity | inhibitor | – | 10 µM | remaining activity | 53%
COc1cc2ncnc(Nc3ccc(Oc4ccccc4)cc3C)c2cc1OC | enzyme activity | inhibitor | – | 1 µM | inhibition | 4%
CCN(CC)CCNC(=O)c1c(C)[nH]c(/C=C2\C(=O)Nc3ccc(F)cc32)c1C | enzyme activity | inhibitor | – | 0.3 µM | inhibition | 92%
O=C(NCc1ncc(C(F)(F)F)cc1Cl)c1ccc2c(c1)C1(CCS(=O)(=O)CC1)[C@H](C1CC1)N2S(=O)(=O)c1ccc(F)cc1 | cell-free assay | – | competition with immobilised ligand | 1 µM | remaining binding | 100%
N#CCCc1ccc2c(c1)-c1[nH]c3ccc([N+](=O)[O-])cc3c1CC(=O)N2 | cell-free assay | – | – | 0.5 µM | remaining signal | 57.8%
O=C(Nc1cnn(-c2csc(C(=O)NC3COC3)c2)c1)Nc1ccccc1Cl | enzyme activity | inhibitor | – | 5 µM | remaining activity | 103%
CC/C(=N\NC(=O)NCc1cccc(O)c1)c1ccc(O)c(C)c1O | enzyme activity | inhibitor | – | 0.1 µM | inhibition | -4.9%
CCOC(=O)c1cc2cc(-c3cc(C(=O)NCc4ccc(C(=O)O)cc4)nn3C)ccc2[nH]1 | cell-free assay | – | competition with immobilised ligand | 0.1 µM | remaining binding | 91%
CCCS(=O)(=O)Nc1ccc(F)c(C(=O)c2c[nH]c3ncc(-c4ccc(Cl)cc4)cc23)c1F | enzyme activity | inhibitor | – | 1 µM | inhibition | < 10%
Cc1ccc(C(=O)Nc2ccc(CN3CCN(C)CC3)c(C(F)(F)F)c2)cc1C#Cc1cnc2cccnn12 | enzyme activity | – | – | 23.5 nM | remaining activity | 96%
Nc1c(C(=O)NCc2ccc(C(=O)NCCCC3CCCCC3)cc2)cnn1-c1ccccc1 | cell-free assay | – | competition with immobilised ligand | 0.1 µM | remaining binding | 100%
C#Cc1cccc(Nc2ncnc3cc(OCCOC)c(OCCOC)cc23)c1 | cell-free assay | – | – | 0.5 µM | remaining signal | 95.1%
CNCc1ccccc1-c1csc([C@H](C)Nc2nc(C)nc3cc(OC)c(OC)cc23)c1 | cell-free assay | – | competition with immobilised ligand | 1 µM | remaining binding | 97%
COc1cc(Nc2c(C#N)cnc3cc(OCCCN4CCN(C)CC4)c(OC)cc23)c(Cl)cc1Cl | cell-free assay | – | – | 0.5 µM | remaining signal | 94.6%
CCN(CC)c1ccc(C2=NNC(=O)CC2C)cc1[N+](=O)[O-] (stereo not shown) | enzyme activity | inhibitor | – | 10 µM | remaining activity | 104%
CC(C)(O)c1cncc(-c2nc3ccc(F)cc3n2C2CC2)c1 | cell-free assay | – | competition with immobilised ligand | 1 µM | remaining binding | 100%
Cc1ccc(Nc2nccc(N(C)c3ccc4c(C)n(C)nc4c3)n2)cc1S(N)(=O)=O | enzyme activity | inhibitor | – | 0.3 µM | inhibition | 63%
CC1=C(C#N)[C@@H](c2ccc3[nH]nc(C)c3c2)C(C#N)=C(c2ccc(Cl)cc2)N1 | cell-free assay | – | competition with immobilised ligand | 1 µM | remaining binding | 82.1%
c1ccc(CNc2nc(N3CCOc4ccccc43)nc3c2CCCC3)cc1 | target engagement in cells | inhibitor | chemoproteomics | 20 mM | inhibition | -17.7%
NS(=O)(=O)c1cc(NC(=O)C2(c3ccccc3Cl)CC2)ccc1Oc1cccc(Cl)c1 | cell-free assay | – | competition with immobilised ligand | 1 µM | remaining binding | 100%
CNC(=O)c1cc(Oc2ccc(NC(=O)Nc3ccc(Cl)c(C(F)(F)F)c3)cc2)ccn1 | enzyme activity | inhibitor | – | 0.3 µM | inhibition | 56%
